# Measured values of several laboratories.
# Compare with care: the assays were run in different laboratories.
# Target: Receptor tyrosine-protein kinase erbB-2 (ERBB2, Homo sapiens, UniProt P04626)
SMILES,test,conditions,quantity,value
c1ccc(CNc2nc(N3CCOc4ccccc43)nc3c2CCCC3)cc1,"target engagement in cells, inhibitor, chemoproteomics",20 mM,inhibition,0.8%
COc1cc(Cl)c(C(=O)N[C@@H](CN[C@H]2CC[C@@H](N)CC2)Cc2ccc(C#N)cc2)cc1-c1ccc(CN[C@H](C)c2ccc(C)cc2)o1,"enzyme activity, inhibitor",1 µM,remaining activity,91%
Cc1cnc(NC2CCOCC2)nc1-n1cnc(C(=O)NC(CN)c2cc(F)cc(Cl)c2)c1 (stereo not shown),"enzyme activity, inhibitor, radiometric",1 µM,remaining activity,100%
C[C@H](c1ccc(F)cc1)N(Cc1cccc(C(=O)O)c1)C(=O)c1cnc2ccccc2c1,"cell-free assay, competition with immobilised ligand",1 µM,remaining binding,100%
CC(C)(O)[C@H]1CC[C@H](Nc2ccc3ncc(-c4cccc(C(F)(F)F)c4)n3n2)CC1,"enzyme activity, inhibitor",1 µM,remaining activity,92%
COc1cc2ncnc(Nc3ccc(Oc4ccccc4)c(C)c3C)c2cc1OC,"enzyme activity, inhibitor",1 µM,inhibition,76%
O=C1Nc2ccc(Cl)cc2C1=Cc1cc(Cl)c(O)c(Cl)c1,cell-free assay,0.5 µM,remaining signal,107%
CC(=O)N1CCC(c2ccc(C(=O)NC3=NCCN3)cc2C(F)(F)F)CC1,"cell-free assay, competition with immobilised ligand",1 µM,remaining binding,100%
CC/C(=N\NC(=O)NCc1cccc(O)c1)c1ccc(O)c(C)c1O,"enzyme activity, inhibitor",0.1 µM,inhibition,0.8%
COc1cc2c(N3CCN(C(=O)Nc4ccc(OC(C)C)cc4)CC3)ncnc2cc1OCCCN1CCCCC1,cell-free assay,0.5 µM,remaining signal,104%
O=C(Nc1cnn(-c2csc(C(=O)NC3COC3)c2)c1)Nc1c(F)cccc1Cl,"enzyme activity, inhibitor",5 µM,remaining activity,97%
Oc1ccc(-c2nc(-c3ccncc3)c(-c3ccc(F)cc3)[nH]2)cc1,cell-free assay,0.5 µM,remaining signal,95.5%
CS(=O)(=O)Nc1cccc(-c2csc(NC(=O)CSc3nc4nccnc4c(=O)n3CCc3ccccc3)n2)c1,"enzyme activity, inhibitor",10 µM,inhibition,-12%
CCCS(=O)(=O)Nc1ccc(F)c(C(=O)c2c[nH]c3ncc(-c4ccc(Cl)cc4)cc23)c1F,"enzyme activity, inhibitor",1 µM,inhibition,< 10%
Cc1ccc(NC(=O)c2ccc(CN3CCN(C)CC3)cc2)cc1Nc1nc(-c2cccnc2)cs1,cell-free assay,0.5 µM,remaining signal,103%
Cn1nc(C(F)(F)F)cc1-c1cnc(N2CCc3cc(S(=O)(=O)Nc4c(F)cc(Cl)cc4F)cc(N4CCCC4=O)c32)nc1,"cell-free assay, competition with immobilised ligand",1 µM,remaining binding,79%
Cc1cc(NC(=O)c2cccc3cc(-c4cccc5[nH]nc(N)c45)ccc23)ccc1F,"enzyme activity, inhibitor",0.1 µM,activity vs control,108%
O=C(NS(=O)(=O)c1ccc(NCC2CCOCC2)c([N+](=O)[O-])c1)c1ccc(N2CCN(Cc3ccc(C(F)(F)F)cc3-c3ccc(Cl)cc3)CC2)cc1Oc1cnc2[nH]ccc2c1,"cell-free assay, competition with immobilised ligand",1 µM,remaining binding,100%
Cc1ccc(C(=O)Nc2ccc(CN3CCN(C)CC3)c(C(F)(F)F)c2)cc1C#Cc1cnc2cccnn12,"enzyme activity, inhibitor",23.5 nM,remaining activity,44%
CS(=O)(=O)N1CCCC(NC(=O)[C@H](CCC2CCCCC2)NC(=O)c2ccc(CNc3ncnc4c3nnn4-c3ccccc3)cc2)C1 (stereo partly shown),"cell-free assay, competition with immobilised ligand",0.1 µM,remaining binding,100%
CC(C)(C)c1nc(-c2cccc(NS(=O)(=O)c3c(F)cccc3F)c2F)c(-c2ccnc(N)n2)s1,"enzyme activity, inhibitor, radiometric",1 µM,remaining activity,96%
Cc1noc([C@H]2C[C@@H](c3ccc(C(F)(F)F)cc3)CN(C(=O)N3CCS(=O)(=O)C3)C2)n1,"cell-free assay, competition with immobilised ligand",1 µM,remaining binding,100%
O=C1NC(=O)c2cc(Nc3ccc(F)cc3)c(Nc3ccc(F)cc3)cc21,cell-free assay,0.5 µM,remaining signal,107%
O=C(NCc1ncc(C(F)(F)F)cc1Cl)c1ccc2c(c1)C1(CCS(=O)(=O)CC1)[C@H](C1CC1)N2S(=O)(=O)c1ccc(F)cc1,"cell-free assay, competition with immobilised ligand",1 µM,remaining binding,100%
COc1ccc(COc2ccc(Cc3cnc(N)nc3N)cc2OC)cc1,cell-free assay,0.5 µM,remaining signal,106%
